Among the data in ChEMBL document CHEMBL3232757, “Structure-activity relationships for withanolides as inducers of the cellular heat-shock response” (J Med Chem, 2014) are fold change (FC) and IC50 values, retold here.

Experiment [1] addresses Heat shock 70 kDa protein 6 (Homo sapiens) (UniProt P17066). Put plainly: Induction of […] (unknown origin)-mediated heat shock response expressed in human 293T cells coexpressing GFP assessed as heat shock index after overnight incubation by luciferase reporter gene assay relative to control. Type of experiment: cell-based. The method in brief: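 293T cells transduced with a lentiviral EGFP–firefly luciferase fusion under HSP70B′ promoter elements, enriched by heat shock (42 °C, 1 h) plus FACS, then reverse-sorted to remove constitutive expressers. Cells in DMEM/10% FBS were seeded at 20 000/well and given serial dilutions next day, quadruplicate wells, overnight. Read by Steady-Glo luminescence. Index = [Log2(treated/control)]/concentration (μM) at maximal response.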
In general terms: Reporter assays use an easily measured gene product as a stand-in for the process of interest.

Experiment [2] can be described thus: Cytotoxicity against human NCI-H929 cells after 3 days by Alamar blue assay. Type of experiment: functional, cell-based. As to conditions: NCI-H929, 72 h. (Resazurin is reduced to fluorescent resorufin, in cell work by metabolically active cells.)

One may read the IC50 as the concentration needed to halve the response being measured.

Molecules are shown by their SMILES. Peptide text beside a SMILES is read from it. * marks the point of attachment. Cbz = O=C(OCc1ccccc1)* A value given as a limit tells only on which side of the number the result lay.

Sequence of Heat shock 70 kDa protein 6 (Homo sapiens) (P17066 whole entry, the tested form may be a part): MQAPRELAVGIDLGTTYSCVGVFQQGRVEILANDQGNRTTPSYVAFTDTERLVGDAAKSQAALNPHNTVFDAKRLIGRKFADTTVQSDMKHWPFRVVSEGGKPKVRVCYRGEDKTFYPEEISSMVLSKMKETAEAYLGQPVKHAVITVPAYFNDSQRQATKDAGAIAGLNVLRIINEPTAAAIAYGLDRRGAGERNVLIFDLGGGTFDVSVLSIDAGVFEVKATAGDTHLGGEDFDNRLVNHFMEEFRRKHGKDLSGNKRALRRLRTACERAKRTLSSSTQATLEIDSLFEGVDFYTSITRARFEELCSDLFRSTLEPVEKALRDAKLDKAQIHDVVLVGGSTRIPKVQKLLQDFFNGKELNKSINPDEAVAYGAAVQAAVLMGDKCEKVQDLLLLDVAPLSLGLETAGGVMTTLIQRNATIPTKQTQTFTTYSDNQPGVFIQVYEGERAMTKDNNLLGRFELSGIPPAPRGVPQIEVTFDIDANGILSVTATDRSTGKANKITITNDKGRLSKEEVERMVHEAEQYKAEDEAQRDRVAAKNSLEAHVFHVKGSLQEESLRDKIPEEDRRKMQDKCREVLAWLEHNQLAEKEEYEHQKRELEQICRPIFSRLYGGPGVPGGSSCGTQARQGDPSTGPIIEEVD

Consider `CC(C)C[C@@H](C=O)NC(=O)[C@H](CC(C)C)NC(=O)[C@H](CC(C)C)NC(=O)OCc1ccccc1` [MG-132] (Cbz-Leu-Leu-Leu-aldehyde), for which, in experiment [1], the fold change (FC) was 0.71. In experiment [2], this molecule registered an IC50 of 0.17 µM.
The like results for `CC1=C(CO)C(=O)O[C@@H]([C@@H](C)[C@H]2CC[C@H]3[C@@H]4C[C@H]5O[C@]56[C@@H](O)[C@@H](O)CC(=O)[C@]6(C)[C@H]4CC[C@]23C)C1` [VISCOSALACTONE B] were, in that order, 0 and greater than 10 µM.
On to `CC1=C(CO)C(=O)O[C@@H]([C@@H](C)[C@H]2CC[C@H]3[C@@H]4C[C@H]5O[C@]56[C@@H](O)[C@@H](OS(=O)(=O)O)CC(=O)[C@]6(C)[C@H]4CC[C@]23C)C1`, for which the fold change (FC) in experiment [1] worked out at 0. The molecule further yielded an IC50 in experiment [2] of 5.25 µM.
The like results for `CC1=C(CO)C(=O)O[C@@H]([C@@H](C)[C@H]2C[C@@H](O)[C@H]3[C@@H]4C[C@H]5O[C@]56[C@@H](O)C=CC(=O)[C@]6(C)[C@H]4CC[C@@]32C)C1` were, in that order, 0 and 3.83 µM.
For `CC(=O)OCC1=C(C)C[C@H]([C@@H](C)[C@H]2CC[C@H]3[C@@H]4C[C@@H](OC(C)=O)[C@@]5(O)CC=CC(=O)[C@]5(C)[C@H]4CC[C@]23C)OC1=O` the same measures were 0 and greater than 10 µM.
The like results for `CCCCO[C@H]1CC(=O)[C@]2(C)[C@H]3CC[C@]4(C)[C@@H]([C@H](C)[C@H]5CC(C)=C(CO)C(=O)O5)CC[C@H]4[C@@H]3C[C@H]3O[C@]32[C@H]1O` were, in that order, 0 and 8.74 µM.
With `CC1=C(CO)C(=O)O[C@@H]([C@@H](C)[C@H]2CC[C@H]3[C@@H]4C[C@@H](O)[C@@]5(O)CC=CC(=O)[C@]5(C)[C@H]4CC[C@]23C)C1` [JABOROSALACTONE D], the fold change (FC) in experiment [1] came out at 0. The molecule also came in with an IC50 in experiment [2] greater than 10 µM.
For `CC1=C(CO)C(=O)O[C@@H]([C@@H](C)[C@H]2CC[C@H]3[C@@H]4CC=C5[C@@H](O)C=CC(=O)[C@]5(C)[C@H]4CC[C@]23C)C1` the same measures were 0 and 5.09 µM.
The like results for `CC1=C(CO)C(=O)O[C@@H]([C@@H](C)[C@H]2CC[C@H]3[C@@H]4CC=C5C[C@@H](O)C[C@H](O)[C@]5(C)[C@H]4CC[C@]23C)C1` were, in that order, 0 and 4.96 µM.
For `CC1=C(CO)C(=O)O[C@@H]([C@@H](C)[C@H]2CC[C@H]3[C@@H]4C[C@H]5O[C@]56[C@@H](O)C=CC(=O)[C@]6(C)[C@H]4C[C@@H](O)[C@]23C)C1` the same measures were 0 and 4.3 µM.
As for `CC(=O)OCC1=C(C)C[C@H]([C@@H](C)[C@H]2CC[C@H]3[C@@H]4C[C@H](OC(C)=O)[C@]5(O)[C@@H](OC(C)=O)C=CC(=O)[C@]5(C)[C@H]4CC[C@]23C)OC1=O`, the fold change (FC) in experiment [1] amounted to 0.74. Besides, the IC50 in experiment [2] stood at 2.29 µM.
Take `CC1=C(CO)C(=O)O[C@@H]([C@@H](C)[C@H]2CC[C@H]3[C@@H]4C[C@H](O)[C@]5(O)[C@@H](O)C=CC(=O)[C@]5(C)[C@H]4CC[C@]23C)C1`: the fold change (FC) in experiment [1] turned out to be 0. Moreover, the IC50 in experiment [2] is greater than 10 µM.
As for `CC(=O)OCC1=C(C)C[C@H]([C@@H](C)[C@H]2CC[C@H]3[C@@H]4[C@@H]5O[C@@H]5[C@@]5(O)CC=CC(=O)[C@]5(C)[C@H]4CC[C@]23C)OC1=O`, the fold change (FC) in experiment [1] worked out at 0. This molecule also yielded an IC50 in experiment [2] greater than 10 µM.
For `CC1=C(CO)C(=O)O[C@@H]([C@@H](C)[C@H]2CC[C@H]3[C@@H]4C[C@H]5O[C@]56[C@@H](O)CCC(=O)[C@]6(C)[C@H]4CC[C@]23C)C1` the same measures were 0 and greater than 10 µM.
